Calls of active or inactive are those of the source. The rule behind the calls is not given here.
Columns and labels:
[1] = Antiplatelet aggregation activity against 10 ug/mL collagen-induced rabbit platelet assessed as platelet aggregation at 100 uM relative to control; format: functional, Oryctolagus cuniculus
Summary of the method: (§1)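 Platelets were preincubated with test sample or vehicle (0.5% DMSO) at 37 °C for 1 min. Aggregation was then triggered with arachidonic acid (100 µM), collagen (10 µg/mL), thrombin (0.1 U/mL) or PAF (2 ng/mL). Results are given as percent aggregation, mean ± SD, with significance at p < 0.05 and p < 0.01.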

Platelet [2] = assay: Stimulation of rabbit platelet aggregation at 28.4 +/- 4.8 ug/mL; format: functional, cell-based; conditions: Oryctolagus cuniculus
[3] = Antiplatelet aggregation activity against 100 uM arachidonic acid-induced rabbit platelet assessed as platelet aggregation at 100 uM relative to control; format: functional, Oryctolagus cuniculus; summary of the method: as §1
[4] = Antiplatelet aggregation activity against 2 ng/mL platelet activating factor-induced rabbit platelet assessed as platelet aggregation at 100 uM relative to control; format: functional, Oryctolagus cuniculus; summary of the method: as §1
[5] = Antiplatelet aggregation activity against 0.1 U/mL thrombin-induced rabbit platelet assessed as platelet aggregation at 100 uM relative to control; format: functional, Oryctolagus cuniculus; summary of the method: as §1
Platelet [6] = assay: Stimulation of rabbit platelet aggregation at 30.9 +/- 6.0 ug/mL; format: functional, cell-based; conditions: Oryctolagus cuniculus
[7] = Antiplatelet aggregation activity against 10 ug/mL collagen-induced rabbit platelet assessed as platelet aggregation at 150 uM relative to control; format: functional, Oryctolagus cuniculus; summary of the method: as §1
[8] = Antiplatelet aggregation activity against 100 uM arachidonic acid-induced rabbit platelet assessed as platelet aggregation at 150 uM relative to control; format: functional, Oryctolagus cuniculus; summary of the method: as §1
[9] = Antiplatelet aggregation activity against 0.1 U/mL thrombin-induced rabbit platelet assessed as platelet aggregation at 150 uM relative to control; format: functional, Oryctolagus cuniculus; summary of the method: as §1
[10] = Antiplatelet aggregation activity against 2 ng/mL platelet activating factor-induced rabbit platelet assessed as platelet aggregation at 150 uM relative to control; format: functional, Oryctolagus cuniculus; summary of the method: as §1

Row | Compound | Activity [1] [%] | Activity (Platelet [2]) | Activity [3] [%] | Activity [4] [%] | Activity [5] [%] | Activity (Platelet [6]) | Activity [7] [%] | Activity [8] [%] | Activity [9] [%] | Activity [10] [%]
1 | CC(=O)O[C@@H]1C[C@@H](C(C)C)[C@]2(CO)CC[C@@]3(C)[C@H]4C(=CC[C@]3(C)[C@@H]12)[C@@]1(C)CCC(=O)C(C)(C)[C@@H]1C[C@@H]4O [RUBIARBONONE A] | 88.1 | Active | 85.4 | 90.3 | 91.1 |  |  |  |  | 
2 | CC(C)[C@@H]1C[C@@H](O)[C@H]2[C@@]1(CO)CC[C@@]1(C)[C@H]3C(=CC[C@]21C)[C@@]1(C)CC[C@H](O)C(C)(C)[C@@H]1C[C@@H]3O [RUBIARBONOL A] | 89.6 |  | 83.8 | 91.3 | 90.7 | Active |  |  |  | 
3 | CC(C)[C@@H]1C[C@@H](O)[C@H]2[C@@]1(C)CC[C@@]1(C)[C@H]3C(=CC[C@]21C)[C@@]1(C)CC[C@H](O)C(C)(C)[C@@H]1C[C@@H]3O [RUBIARBONOL B] | 82.2 |  |  |  |  |  | 79.8 | 80.4 | 89.6 | 90.4
